Experimental data gathered from unrelated publications.
Each line is one published result; the experiments were not run side by side.
FLT3 K663Q: Receptor-type tyrosine-protein kinase FLT3 (FLT3, Homo sapiens, UniProt P36888, K663Q)
FLT3 N841I: Receptor-type tyrosine-protein kinase FLT3 (FLT3, Homo sapiens, UniProt P36888, N841I)

| SMILES | target | assay | setting | endpoint | result |
| --- | --- | --- | --- | --- | --- |
| C[C@@H]1CCN(c2nccc(-c3cnn4ncccc34)n2)C1 | FLT3 K663Q | binding | 1 µM | remaining binding | 100% |
| Cc1cnc(Nc2ccc(C(=O)N3CCC(N4CCCC4)CC3)cc2)nc1-c1cc2ccccc2s1 | Receptor-type tyrosine-protein kinase FLT3 (FLT3, Homo sapiens, UniProt P36888) | binding, competition with immobilised ligand | 1 µM | remaining binding | 1.6% |
| Nc1ncnc2occ(-c3ccc(NC(=O)Nc4cc(C(F)(F)F)ccc4F)cc3)c12 | Receptor-type tyrosine-protein kinase FLT3 (FLT3, Homo sapiens, UniProt P36888, R834Q) | cell-free assay, inhibitor | 20 µM | remaining signal | 0% |
| N#Cc1ccc(Nc2ccc3[nH]c(=O)[nH]c3c2)c(Cl)c1 | Receptor-type tyrosine-protein kinase FLT3 (FLT3, Homo sapiens, UniProt P36888, D835Y) | cell-free assay, competition with immobilised ligand | 1 µM | remaining binding | 94% |
| Cc1ccc(C(=O)Nc2ccc(CN3CCN(C)CC3)c(C(F)(F)F)c2)cc1C#Cc1cnc2cccnn12 | FLT3 K663Q | enzyme activity, inhibitor | 23.5 nM | remaining activity | 6.3% |
| Cn1nc(C(F)(F)F)cc1-c1cnc(N2CCc3cc(S(=O)(=O)Nc4c(F)cc(Cl)cc4F)cc(N4CCCC4=O)c32)nc1 | FLT3 N841I | cell-free assay, competition with immobilised ligand | 1 µM | remaining binding | 94% |
| F[C@@H]1CCN(c2nccc(-c3cnn4ncccc34)n2)C1 | FLT3 N841I | binding | 1 µM | remaining binding | 100% |
| CC(C)CC(=O)N1CCc2nc(-c3ccc(Br)cc3)nc(N(C)Cc3ccccc3)c2C1 | Receptor-type tyrosine-protein kinase FLT3 (FLT3, Homo sapiens, UniProt P36888, F691L/ITD) | cell-free assay, competition with immobilised ligand | 0.1 µM | remaining binding | 68% |
| O=C(c1ccc(Nc2ncc(Cl)c(-c3cc4ccccc4s3)n2)cc1)N1CCC(N2CCCC2)CC1 | Receptor-type tyrosine-protein kinase FLT3 (FLT3, Homo sapiens, UniProt P36888, D835V/ITD) | binding, competition with immobilised ligand | 1 µM | remaining binding | 7.6% |
